Measurements taken from ChEMBL document CHEMBL1126653, “Structure-function studies of amphiphilic antibacterial peptides” (1993).
In brackets after ≈: the same amount, converted by molar mass. Peptide text beside a SMILES is read from it.

Legend:
[1] = test system: Salmonella enterica subsp. enterica serovar Anatum; test: Compound tested for the antimicrobial activity against S. a natum; format: functional, salmoneila anatum
How it was run: (§1)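 Microbroth dilution in Tryptic Soy Broth; inoculum 5×10^5 CFU/mL; plates incubated at 37 °C for 18-20 h; value reported as minimal inhibitory concentration (µg/mL).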

[2] = test system: Enterobacter cloacae; test: Compound tested for the antimicrobial activity against Enterobacter cloacae ROS; format: functional, enterobacter cloacaeros
How it was run: (§2)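 MIC by microbroth dilution in Tryptic Soy Broth; inoculum 5×10^5 CFU/mL; plates incubated 18-20 h at 37 °C; assay pH approximately 7.4.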

[3] = test system: Pseudomonas aeruginosa; test: Compound tested for the antimicrobial activity against Pseudomonas aeruginosa strain 11; format: functional; how it was run: as §1
[4] = test system: Pseudomonas aeruginosa; test: Compound tested for the antimicrobial activity against Pseudomonas aeruginosa strain 6; format: functional; how it was run: as §1
[5] = test system: Pseudomonas aeruginosa; test: Compound tested for the antimicrobial activity against Pseudomonas aeruginosa strain 8; format: functional; how it was run: as §1
[6] = test system: Staphylococcus aureus; test: Compound tested for the activity against Staphylococcus aureus strain 1; format: functional; how it was run: as §1
[7] = test system: Staphylococcus aureus; test: Compound tested for the activity against Staphylococcus aureus strain 3; format: functional; how it was run: as §1
[8] = test system: Klebsiella pneumoniae; test: Compound tested for the antimicrobial activity against Klebsiella pneumoniae; format: functional; how it was run: as §2
[9] = test system: Staphylococcus aureus; test: Compound tested for in vitro susceptibility against ATCC strain 29213 of Staphylococcus aureus; format: functional; how it was run: as §1
[10] = test system: Pseudomonas aeruginosa; test: Compound tested for the antimicrobial activity against Pseudomonas aeruginosa strain ATCC 25916; format: functional; how it was run: as §1
[11] = test system: Staphylococcus aureus; test: Compound tested for the activity against Staphylococcus aureus strain 10; format: functional; how it was run: as §1
[12] = test system: Pseudomonas aeruginosa; test: Compound tested for in vitro susceptibility against ATCC strain 27853 of Pseudomonas aeruginosa; format: functional; conditions: ATCC 27853; how it was run: as §1
[13] = test system: Staphylococcus aureus; test: Compound tested for the activity against Staphylococcus aureus strain 6; format: functional; how it was run: as §1
[14] = test system: Pseudomonas aeruginosa; test: Compound tested for the antimicrobial activity against Pseudomonas aeruginosa strain 1; format: functional; how it was run: as §1
[15] = test system: Pseudomonas aeruginosa; test: Compound tested for the antimicrobial activity against Pseudomonas aeruginosa strain 10; format: functional; how it was run: as §1
[16] = test system: Shigella flexneri; test: Compound tested for the antimicrobial activity against Shigella flexneri; format: functional; how it was run: as §2
[17] = test system: Staphylococcus aureus; test: Compound tested for the activity against Staphylococcus aureus strain 9; format: functional; how it was run: as §1
[18] = test system: Pseudomonas aeruginosa; test: Compound tested for the antimicrobial activity against Pseudomonas aeruginosa strain 5; format: functional; how it was run: as §1
[19] = test system: Staphylococcus aureus; test: Compound tested for the activity against Staphylococcus aureus strain 4; format: functional; how it was run: as §1
[20] = test system: Staphylococcus aureus; test: Compound tested for the activity against Staphylococcus aureus strain 7; format: functional; how it was run: as §1
[21] = test system: Staphylococcus aureus; test: Compound tested for the activity against Staphylococcus aureus strain ATCC 28953; format: functional; how it was run: as §1
[22] = test system: Proteus mirabilis; test: Compound tested for the antimicrobial activity against Proteus mirabilis; format: functional; how it was run: as §1
[23] = test system: Pseudomonas aeruginosa; test: Compound tested for the antimicrobial activity against Pseudomonas aeruginosa strain 7; format: functional; how it was run: as §1
[24] = test system: Pseudomonas aeruginosa; test: Compound tested for the antimicrobial activity against Pseudomonas aeruginosa strain 9; format: functional; how it was run: as §1
[25] = test system: Enterobacter cloacae; test: Compound tested for the antimicrobial activity against Enterobacter cloacae; format: functional; how it was run: as §1
[26] = test system: Pseudomonas aeruginosa; test: Compound tested for the antimicrobial activity against Pseudomonas aeruginosa strain 3; format: functional; how it was run: as §1
[27] = test system: Pseudomonas aeruginosa; test: Compound tested for the antimicrobial activity against Pseudomonas aeruginosa strain 2; format: functional; how it was run: as §1
[28] = test system: Staphylococcus aureus; test: Compound tested for the activity against Staphylococcus aureus strain 11; format: functional; how it was run: as §1
[29] = test system: Escherichia coli; test: Compound tested for in vitro susceptibility against ATCC strain 25922 of Escherichia coli; format: functional; conditions: ATCC25922; how it was run: as §1
[30] = test system: Staphylococcus aureus; test: Compound tested for the activity against Staphylococcus aureus strain 5; format: functional; how it was run: as §1
[31] = test system: Staphylococcus aureus; test: Compound tested for the activity against Staphylococcus aureus strain 2; format: functional; how it was run: as §1
[32] = test system: Acinetobacter calcoaceticus subsp. anitratus; test: Compound tested for the antimicrobial activity against Acinetobacter anitratus; format: functional; how it was run: as §2
[33] = test system: Staphylococcus aureus; test: Compound tested for the activity against Staphylococcus aureus strain 8; format: functional; how it was run: as §1
[34] = test system: Pseudomonas aeruginosa; test: Compound tested for the antimicrobial activity against Pseudomonas aeruginosa strain 4; format: functional; how it was run: as §1
[35] = Hemolytic activity towards human erythrocytes is evaluated for magainin 2 at peptide concentration of 25 ug/mL; format: functional
How it was run: (§3)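 Washed human erythrocytes from healthy volunteers (3 mL packed cells, PBS pH 7.4 washes, diluted to 20 mL) exposed to peptide in PBS at 25-200 µg/mL, 30 min at 37 °C; supernatant absorbance at 576 nm after centrifugation; 0.1% Triton X-100 taken as 100% hemolysis; duplicates.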

[36] = Hemolytic activity towards human erythrocytes is evaluated for magainin 2 at peptide concentration of 200 µg/mL; format: functional; how it was run: as §3
[37] = Hemolytic activity towards human erythrocytes is evaluated for magainin 2 at peptide concentration of 100 µg/mL; format: functional; how it was run: as §3
[38] = Hemolytic activity towards human erythrocytes is evaluated for magainin 2 at peptide concentration of 50 µg/mL; format: functional; how it was run: as §3
[39] = test system: Staphylococcus aureus; test: Compound tested for the activity against strain of Staphylococcus aureus ATCC 28953; format: functional; how it was run: as §1

SMILES	MIC [3] [µg/mL]	MIC [4] [µg/mL]	MIC [5] [µg/mL]	MIC [6] [µg/mL]	MIC [7] [µg/mL]	MIC [9] [µg/mL]	MIC [10] [µg/mL]	MIC [11] [µg/mL]	MIC [12] [µg/mL]	MIC [13] [µg/mL]	MIC [14] [µg/mL]	MIC [15] [µg/mL]	MIC [17] [µg/mL]	MIC [18] [µg/mL]	MIC [19] [µg/mL]	MIC [20] [µg/mL]	MIC [23] [µg/mL]	MIC [24] [µg/mL]	MIC [26] [µg/mL]	MIC [27] [µg/mL]	further results
CC(C)C[C@H](NC(=O)[C@H](CCCCN)NC(=O)[C@H](CC(C)C)NC(=O)[C@H](Cc1c[nH]c2ccccc12)NC(=O)[C@H](CCCCN)NC(=O)[C@@H](N)CCCCN)C(=O)N[C@@H](Cc1c[nH]c2ccccc12)C(=O)N[C@@H](CCCCN)C(=O)N[C@@H](C)C(=O)N[C@@H](Cc1c[nH]c2ccccc12)C(=O)O (H-KKWLKLWKAW-OH)	50 (≈ 36.1 µM)	> 100	50 (≈ 36.1 µM)	> 100	> 100	12.5 (≈ 9.01 µM)	25 (≈ 18 µM)	> 100	12.5 (≈ 9.01 µM)	> 100	25 (≈ 18 µM)	50 (≈ 36.1 µM)	> 100	50 (≈ 36.1 µM)	> 100	> 100	50 (≈ 36.1 µM)	> 100	50 (≈ 36.1 µM)	12.5 (≈ 9.01 µM)	MIC [1]: 12.5 µg/mL (≈ 9.01 µM); MIC [2]: 50 µg/mL (≈ 36.1 µM); MIC [8]: > 100 µg/mL; MIC [16]: < 0.39 µg/mL; MIC [21]: > 100 µg/mL; MIC [22]: > 100 µg/mL; MIC [25]: < 0.39 µg/mL; MIC [28]: > 100 µg/mL; MIC [29]: 25 µg/mL (≈ 18 µM); MIC [30]: > 100 µg/mL; MIC [31]: > 100 µg/mL; MIC [32]: < 0.39 µg/mL; MIC [33]: > 100 µg/mL; MIC [34]: 50 µg/mL (≈ 36.1 µM)
CC(C)C[C@H](NC(=O)[C@H](C)NC(=O)[C@H](CCCCN)NC(=O)[C@H](C)NC(=O)[C@H](CC(C)C)NC(=O)[C@H](CCCCN)NC(=O)[C@H](C)NC(=O)[C@H](CC(C)C)NC(=O)[C@H](CCCCN)NC(=O)[C@H](C)NC(=O)[C@H](CC(C)C)NC(=O)[C@H](CCCCN)NC(=O)[C@H](CCCCN)NC(=O)[C@H](C)NC(=O)[C@H](CC(C)C)NC(=O)[C@@H](N)CCCCN)C(=O)O (H-KLAKKLAKLAKLAKAL-OH)	6.25 (≈ 3.66 µM)	> 100	50 (≈ 29.3 µM)	> 100	> 100	12.5 (≈ 7.32 µM)	6.25 (≈ 3.66 µM)	> 100	3.12 (≈ 1.83 µM)	> 100	3.12 (≈ 1.83 µM)	> 100	> 100	6.25 (≈ 3.66 µM)	> 100	> 100	6.25 (≈ 3.66 µM)	> 100	3.12 (≈ 1.83 µM)	6.25 (≈ 3.66 µM)	Hemolysis [35]: 1%; Hemolysis [36]: 2%; MIC [1]: 25 µg/mL (≈ 14.6 µM); MIC [2]: 12.5 µg/mL (≈ 7.32 µM); Hemolysis [37]: 1%; MIC [8]: 12.5 µg/mL (≈ 7.32 µM); MIC [16]: 25 µg/mL (≈ 14.6 µM); MIC [21]: > 100 µg/mL; MIC [22]: > 100 µg/mL; MIC [25]: 3.12 µg/mL (≈ 1.83 µM); MIC [28]: > 100 µg/mL; MIC [29]: 6.25 µg/mL (≈ 3.66 µM); MIC [30]: > 100 µg/mL; MIC [31]: > 100 µg/mL; MIC [32]: 3.12 µg/mL (≈ 1.83 µM); MIC [33]: > 100 µg/mL; Hemolysis [38]: 1%; MIC [34]: 3.12 µg/mL (≈ 1.83 µM)
CC(C)C[C@H](NC(=O)[C@H](Cc1c[nH]c2ccccc12)NC(=O)[C@H](CCCCN)NC(=O)[C@H](CCCCN)NC(=O)[C@@H](N)Cc1c[nH]c2ccccc12)C(=O)N[C@@H](Cc1c[nH]c2ccccc12)C(=O)N[C@@H](C)C(=O)N[C@@H](CCCCN)C(=O)N[C@@H](Cc1c[nH]c2ccccc12)C(=O)O (H-WKKWLWAKW-OH)	50 (≈ 37.5 µM)	> 100	50 (≈ 37.5 µM)	50 (≈ 37.5 µM)	> 100	25 (≈ 18.8 µM)	50 (≈ 37.5 µM)	50 (≈ 37.5 µM)	12.5 (≈ 9.39 µM)	50 (≈ 37.5 µM)	50 (≈ 37.5 µM)	> 100	50 (≈ 37.5 µM)	50 (≈ 37.5 µM)	50 (≈ 37.5 µM)	25 (≈ 18.8 µM)	50 (≈ 37.5 µM)	> 100	50 (≈ 37.5 µM)	12.5 (≈ 9.39 µM)	Hemolysis [35]: 1%; Hemolysis [36]: 5%; Hemolysis [37]: 4%; MIC [39]: > 100 µg/mL; MIC [28]: 50 µg/mL (≈ 37.5 µM); MIC [29]: 50 µg/mL (≈ 37.5 µM); MIC [30]: 50 µg/mL (≈ 37.5 µM); MIC [31]: 25 µg/mL (≈ 18.8 µM); MIC [33]: 50 µg/mL (≈ 37.5 µM); Hemolysis [38]: 1%; MIC [34]: 50 µg/mL (≈ 37.5 µM)
